In ChEMBL document CHEMBL3784921, “Mimicking of Arginine by Functionalized N(ω)-Carbamoylated Arginine As a New Broadly Applicable Approach to Labeled Bioactive Peptides: High Affinity Angiotensin, Neuropeptide Y, Neuropeptide FF, and Neurotensin Receptor Ligands As Examples” (J Med Chem, 2016):
*1 amine or outer side, *2 acyl side, *3 side chain or, on linkers, in order; H or OH if unused. Where a SMILES comes first, the peptide text is derived from it. Bridges are numbered along the chain shown (N, C = ends). Roman numbers before positions name the chains, in order. [ ]: non-standard residue; d: D form. X6 = CCC(=O)NCCCCNC(=O)/N=C(/N)NCCC[C@H](N[*:1])C(=O)[*:2]; X3 = NCCOCCOCCNC(=O)/N=C(\N)NCCC[C@H](N[*:1])C(=O)[*:2]; X4 = NCCOCCOCCNC(=O)/N=C(/N)NCCC[C@H](N[*:1])C(=O)[*:2]; X2 = NCCCCNC(=O)/N=C(\N)NCCC[C@H](N[*:1])C(=O)[*:2]; X7 = NCCCCNC(=O)/N=C(/N)NCCC[C@H](N[*:1])C(=O)[*:2]; Suberoyl = O=C(CCCCCCC(=O)[*:2])[*:1]

Columns and labels:
[1] = biological target: Neurotensin receptor type 1 (Homo sapiens, UniProt P30989); assay: Displacement of [3H]-{Nomega-[N-(4-propanoylaminobutyl)aminocarbonyl]}Arg-Arg-ProTyr-Ile-Leu-OH Tris(hydrotrifluoroacetate) from NTSR1 in human HT-29 cells after 2 hrs by liquid scintillation counting; format: cell-based
Chain of Neurotensin receptor type 1 (P30989 whole entry): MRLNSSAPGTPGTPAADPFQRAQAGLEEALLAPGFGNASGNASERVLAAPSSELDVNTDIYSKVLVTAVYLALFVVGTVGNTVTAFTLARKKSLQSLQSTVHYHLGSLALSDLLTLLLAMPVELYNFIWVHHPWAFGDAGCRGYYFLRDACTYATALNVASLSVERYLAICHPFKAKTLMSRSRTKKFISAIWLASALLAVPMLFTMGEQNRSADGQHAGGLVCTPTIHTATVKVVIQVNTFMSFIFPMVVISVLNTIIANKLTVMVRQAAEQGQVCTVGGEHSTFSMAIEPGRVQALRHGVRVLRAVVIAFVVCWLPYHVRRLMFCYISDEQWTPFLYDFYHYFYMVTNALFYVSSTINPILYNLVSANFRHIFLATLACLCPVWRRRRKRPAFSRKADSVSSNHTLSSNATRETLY

[2] = Drug degradation in human HT-29 cells at 50 uM after 2 hrs by reversed-phase HPLC analysis; format: ADME, cell-based; conditions: read-out: Drug degradation
Procedure, shortened: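 Stability tested under binding-assay conditions for up to 6 h: AT1 ligands with CHO-hAT1 cells and NTSR1 ligands with HT-29 cells. Samples analysed by reversed-phase HPLC chromatography.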

[3] = Chemical stability of compound at 200 uM at pH 7 at 21 degC after 24 to 48 hrs by reversed-phase HPLC analysis; format: physicochemical; conditions: buffer, pH 7, 200 µM
Procedure, shortened: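 Peptide incubated in phosphate buffer (PBS), pH 7.0, 21 °C, for 24 or 48 h. Remaining intact peptide assessed by reversed-phase HPLC chromatograms.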

[4] = biological target: T1, Type-1 angiotensin II receptor (Homo sapiens, UniProt P30556); assay: Agonist activity at human AT1 receptor transfected in CHO cells co-expressing Galpha16-mtAEQ assessed as induction of intracellular Ca2+ mobilization by bioluminescence assay; format: functional, cell-based
T1 sequence (P30556 whole entry): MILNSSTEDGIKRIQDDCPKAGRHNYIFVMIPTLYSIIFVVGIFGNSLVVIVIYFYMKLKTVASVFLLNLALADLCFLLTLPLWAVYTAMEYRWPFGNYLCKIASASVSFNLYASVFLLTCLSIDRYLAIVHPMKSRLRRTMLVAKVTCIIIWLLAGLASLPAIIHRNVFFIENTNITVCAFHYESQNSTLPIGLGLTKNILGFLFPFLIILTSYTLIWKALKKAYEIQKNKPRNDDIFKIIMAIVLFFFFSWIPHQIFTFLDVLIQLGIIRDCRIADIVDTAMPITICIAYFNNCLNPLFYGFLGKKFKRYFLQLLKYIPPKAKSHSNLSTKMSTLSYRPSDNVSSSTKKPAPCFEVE

[5] = biological target: T1, Type-1 angiotensin II receptor; assay: Displacement of [3H]-Asp-{Nomega-[N-(4-propanoylaminobutyl)aminocarbonyl]}Arg-ValTyr-Ile-His-Pro-Phe-OH Tris(hydrotrifluoroacetate) from human AT1 receptor transfected in CHO cells co-expressing Galpha16-mtAEQ after 2 hrs by liquid scintillation counting; format: cell-based
[6] = biological target: Neuropeptide FF receptor 2 (Homo sapiens, UniProt Q9Y5X5); assay: Displacement of [3H]EYE from human NPFF2 receptor expressed in CHO cell membranes after 1 hr by liquid scintillation spectrophotometric counting
Chain of Neuropeptide FF receptor 2 (Q9Y5X5 whole entry): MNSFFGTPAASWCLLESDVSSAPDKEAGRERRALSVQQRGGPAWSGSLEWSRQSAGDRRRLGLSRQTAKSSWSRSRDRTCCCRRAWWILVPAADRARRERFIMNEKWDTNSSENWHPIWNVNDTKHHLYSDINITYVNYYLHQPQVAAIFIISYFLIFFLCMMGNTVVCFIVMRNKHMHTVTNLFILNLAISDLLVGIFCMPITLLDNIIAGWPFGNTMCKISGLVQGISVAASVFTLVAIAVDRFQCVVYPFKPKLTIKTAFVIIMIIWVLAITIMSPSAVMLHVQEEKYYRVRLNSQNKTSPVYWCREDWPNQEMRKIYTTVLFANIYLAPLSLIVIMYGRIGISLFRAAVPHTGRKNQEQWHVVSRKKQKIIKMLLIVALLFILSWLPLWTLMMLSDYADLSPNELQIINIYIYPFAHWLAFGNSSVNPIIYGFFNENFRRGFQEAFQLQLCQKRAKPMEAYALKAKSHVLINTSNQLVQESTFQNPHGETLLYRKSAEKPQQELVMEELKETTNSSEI

[7] = biological target: Neuropeptide Y receptor type 4 (Homo sapiens, UniProt P50391); assay: Displacement of S0586[K4]hpp from human NPY4 receptor expressed in CHO cells co-expressing Gqi5-mtAEQ by flow cytometric analysis; format: cell-based
Chain of Neuropeptide Y receptor type 4 (P50391 whole entry): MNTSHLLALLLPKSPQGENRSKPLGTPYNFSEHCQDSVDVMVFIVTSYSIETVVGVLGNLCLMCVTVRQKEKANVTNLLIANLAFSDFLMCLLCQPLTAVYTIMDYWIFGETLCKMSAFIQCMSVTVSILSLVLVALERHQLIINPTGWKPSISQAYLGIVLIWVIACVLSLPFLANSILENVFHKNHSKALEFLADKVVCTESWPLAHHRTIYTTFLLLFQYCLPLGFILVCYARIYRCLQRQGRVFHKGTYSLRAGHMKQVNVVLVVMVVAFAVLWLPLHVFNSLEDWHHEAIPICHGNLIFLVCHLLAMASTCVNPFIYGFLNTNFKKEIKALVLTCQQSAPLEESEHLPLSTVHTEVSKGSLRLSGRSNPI

Structure (SMILES): COc1cccc(OC)c1-c1cc(C(=O)NC2(C(=O)O)C3CC4CC(C3)CC2C4)nn1-c1ccc(C(=O)N(C)CCCN(C)C)cc1C(C)C (stereo not drawn)
- IC50 [1]: 3.16 nM
- Ki [1]: 1.1 nM

Structure (SMILES): CCC(=O)NCCOCCOCCNC(=O)/N=C(\N)NCCC[C@H](N)C(=O)N[C@@H](CCCNC(=N)N)C(=O)N1CCC[C@H]1C(=O)N[C@@H](Cc1ccc(O)cc1)C(=O)N[C@H](C(=O)N[C@@H](CC(C)C)C(=O)O)[C@@H](C)CC
- metabolised at 2 h, 50 µM [2]: < 5.5%

Structure (SMILES): CC[C@H](C)[C@H](NC(=O)[C@H](Cc1ccc(O)cc1)NC(=O)[C@@H]1CCCN1C(=O)[C@H](CCCNC(=N)N)NC(=O)[C@@H](N)CCCNC(=N)N)C(=O)N[C@@H](CC(C)C)C(=O)O
- metabolised at 2 h, 50 µM [2]: < 5.5%

Structure (SMILES): CC[C@H](C)[C@H](NC(=O)[C@H](Cc1ccc(O)cc1)NC(=O)[C@@H](NC(=O)[C@H](CCCN/C(N)=N/C(=O)NCCCCN)NC(=O)[C@@H](N)CC(=O)O)C(C)C)C(=O)N[C@@H](Cc1cnc[nH]1)C(=O)N1CCC[C@H]1C(=O)N[C@@H](Cc1ccccc1)C(=O)O.O=C(O)C(F)(F)F.O=C(O)C(F)(F)F.O=C(O)C(F)(F)F.O=C(O)C(F)(F)F (H-D[X2]VYIHPF-OH)
- Stability [3]: Stable
- EC50 [4]: 1.4 nM
- IC50 [5]: 6.17 nM
- Ki [5]: 2.1 nM

Structure (SMILES): CC[C@H](C)[C@H](NC(=O)[C@H](Cc1ccc(O)cc1)NC(=O)[C@@H](NC(=O)[C@H](CCCN/C(N)=N/C(=O)NCCOCCOCCN)NC(=O)[C@@H](N)CC(=O)O)C(C)C)C(=O)N[C@@H](Cc1cnc[nH]1)C(=O)N1CCC[C@H]1C(=O)N[C@@H](Cc1ccccc1)C(=O)O.O=C(O)C(F)(F)F.O=C(O)C(F)(F)F.O=C(O)C(F)(F)F.O=C(O)C(F)(F)F (H-D[X3]VYIHPF-OH)
- Stability [3]: Stable
- EC50 [4]: 2.1 nM
- Ki [5]: 2.8 nM

Structure (SMILES): CCC(=O)NCCCCNC(=O)/N=C(/N)NCCC[C@H](NC(=O)[C@H](CCC(N)=O)NC(=O)[C@@H]1CCCN1C(=O)[C@H](C)NC(=O)[C@H](C)NC(=O)[C@H](CC(C)C)NC(=O)[C@H](CO)NC(=O)[C@H](Cc1c[nH]c2ccccc12)NC(=O)[C@H](Cc1ccc(O)cc1)NC(=O)[C@@H](N)CCC(=O)O)C(=O)N[C@@H](Cc1ccccc1)C(N)=O.O=C(O)C(F)(F)F.O=C(O)C(F)(F)F (H-EYWSLAAPQ[X6]F-NH2)
- Stability [3]: Stable
- Ki [6]: 41 nM

Structure (SMILES): CC(C)C[C@H](NC(=O)[C@H](CO)NC(=O)[C@H](Cc1c[nH]c2ccccc12)NC(=O)[C@H](Cc1ccc(O)cc1)NC(=O)[C@@H](N)CCC(=O)O)C(=O)N[C@@H](C)C(=O)N[C@@H](C)C(=O)N1CCC[C@H]1C(=O)N[C@@H](CCC(N)=O)C(=O)N[C@@H](CCCN/C(N)=N\C(=O)NCCCCN)C(=O)N[C@@H](Cc1ccccc1)C(N)=O.O=C(O)C(F)(F)F.O=C(O)C(F)(F)F.O=C(O)C(F)(F)F (H-EYWSLAAPQ[X7]F-NH2)
- Stability [3]: Stable
- Ki [6]: 27 nM

Structure (SMILES): CC[C@H](C)[C@H](NC(=O)[C@H](Cc1ccc(O)cc1)NC(=O)[C@@H]1CCCN1C(=O)[C@H](CCCN/C(N)=N\C(=O)NCCOCCOCCN)NC(=O)[C@@H](N)CCCNC(=N)N)C(=O)N[C@@H](CC(C)C)C(=O)O (H-R[X4]PYIL-OH)
- Ki [1]: 0.36 nM

Structure (SMILES): CC[C@H](C)[C@H](NC(=O)[C@H](Cc1ccc(O)cc1)NC(=O)[C@@H]1CCCN1C(=O)[C@H](CCCNC(=N)N)NC(=O)[C@@H](N)CCCN/C(N)=N/C(=O)NCCOCCOCCN)C(=O)N[C@@H](CC(C)C)C(=O)O (H-[X3]RPYIL-OH)
- Ki [1]: 0.26 nM

Structure (SMILES): CC(C)C[C@H](NC(=O)[C@H](CCCNC(=N)N)NC(=O)[C@H](Cc1ccc(O)cc1)NC(=O)CCCCCCC(=O)N[C@@H](Cc1ccc(O)cc1)C(=O)N[C@@H](CCCNC(=N)N)C(=O)N[C@@H](CC(C)C)C(=O)N[C@@H](CCCNC(=N)N)C(=O)N[C@@H](Cc1ccc(O)cc1)C(N)=O)C(=O)N[C@@H](CCCNC(=N)N)C(=O)N[C@@H](Cc1ccc(O)cc1)C(N)=O (I: YRLRY-NH2 / II: YRLRY-NH2; linker I:N-II:N via Suberoyl)
- Ki [7]: 7.4 nM
